Data: ChEMBL document CHEMBL4689842, “EUbOPEN Chemogenomics Library wave 1” (2021)

Assays:
Assay type in all cases: toxicity, cell-based
U2OS [1] = experiment: Incucyte cell viability with U2OS; conditions: human, 10 µM, compound concentration 10 uM; further: filed as whole numbers so only -1 and 0 and 1 occur
HEK-293T = experiment: Incucyte cell viability with HEK293T; conditions: human, 10 µM, compound concentration 10 uM; further: filed as whole numbers so only -1 and 0 and 1 occur
U2OS [2] = experiment: Multiplex assay against U2OS; conditions: human
Procedure, shortened: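 Cells were classed with CellPathfinder machine-learning gating, first as Hoechst high-intensity objects or normal cells, then (normal cells) as healthy, pyknosed or fragmented nuclei, and finally (pyknosed cells) as mitotic or apoptotic. Staining of live cells at seeding used Hoechst33342, BioTracker Green Microtubule Cytoskeleton Dye, MitoTracker Red and Annexin V Alexa Fluor 680, with imaging on a CQ1 microscope at 37°C and 5% CO2 after compound addition. Tubulin, mitochondrial-mass and membrane-permeability phenotypes are per cents of healthy-nucleus cells.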

[3] = 0 h, replicate number 1, timepoint 0 hours
[4] = 12 h, replicate number 1, timepoint 12 hours
[5] = 18 h, replicate number 1, timepoint 18 hours
[6] = 24 h, replicate number 1, timepoint 24 hours
[7] = 12 h, 1 µM, compound concentration 1 uM, replicate 1
[8] = 12 h, 1 µM, compound concentration 1 uM, replicate 2
[9] = 12 h, 10 µM, compound concentration 10 uM, replicate 1
[10] = 12 h, 10 µM, compound concentration 10 uM, replicate 2
[11] = 24 h, 1 µM, compound concentration 1 uM, replicate 1
[12] = 24 h, 1 µM, compound concentration 1 uM, replicate 2

O=C(O)c1ccc2cc(-c3ccc(O)c(C45CC6CC(CC(C6)C4)C5)c3)ccc2c1 [O-DEMETHYLATED ADAPALENE]
Growth Rate (U2OS [1]; [3]): 0 | Growth Rate (U2OS [1]; [4]): 1 | Growth Rate (U2OS [1]; [5]): 1 | Growth Rate (U2OS [1]; [6]): 0 | Growth Rate (HEK-293T; [3]): 1 | Growth Rate (HEK-293T; 0 h, replicate number 2, timepoint 0 hours): 0 | Growth Rate (HEK-293T; 6 h, replicate number 1, timepoint 6 hours): 0 | Growth Rate (HEK-293T; [4]): 0 | Growth Rate (HEK-293T; [5]): 0 | Growth Rate (HEK-293T; [6]): 0 | Population Apoptotic (%) (U2OS [2]; [7]): 50% | Population Fragmented Nuclei (%) (U2OS [2]; [7]): 21% | Population Healthy Nuclei (%) (U2OS [2]; [7]): 66% | Population Hoechst High Intensity Objects (%) (U2OS [2]; [7]): 11% | Population Membrane Permeable-Phenotype (%) (U2OS [2]; [7]): 13% | Population Mitochondria Different-Phenotype (%) (U2OS [2]; [7]): 12% | Population Mitotic Cells (%) (U2OS [2]; [7]): 50% | Population Normal (%) (U2OS [2]; [7]): 88% | Population Pyknosed Nuclei (%) (U2OS [2]; [7]): 11% | Population Tubulin-Different-Phenotype (%) (U2OS [2]; [7]): 15% | Total Cell Count (U2OS [2]; [7]): 98 | Population Apoptotic (%) (U2OS [2]; [8]): 100% | Population Fragmented Nuclei (%) (U2OS [2]; [8]): 8% | Population Healthy Nuclei (%) (U2OS [2]; [8]): 87% | Population Hoechst High Intensity Objects (%) (U2OS [2]; [8]): 9% | Population Membrane Permeable-Phenotype (%) (U2OS [2]; [8]): 6% | Population Mitochondria Different-Phenotype (%) (U2OS [2]; [8]): 16% | Population Mitotic Cells (%) (U2OS [2]; [8]): 0% | Population Normal (%) (U2OS [2]; [8]): 90% | Population Pyknosed Nuclei (%) (U2OS [2]; [8]): 3% | Population Tubulin-Different-Phenotype (%) (U2OS [2]; [8]): 16% | Total Cell Count (U2OS [2]; [8]): 62 | Population Apoptotic (%) (U2OS [2]; [9]): 66% | Population Fragmented Nuclei (%) (U2OS [2]; [9]): 9% | Population Healthy Nuclei (%) (U2OS [2]; [9]): 85% | Population Hoechst High Intensity Objects (%) (U2OS [2]; [9]): 6% | Population Membrane Permeable-Phenotype (%) (U2OS [2]; [9]): 4% | Population Mitochondria Different-Phenotype (%) (U2OS [2]; [9]): 15% | Population Mitotic Cells (%) (U2OS [2]; [9]): 33% | Population Normal (%) (U2OS [2]; [9]): 93% | Population Pyknosed Nuclei (%) (U2OS [2]; [9]): 4% | Population Tubulin-Different-Phenotype (%) (U2OS [2]; [9]): 11% | Total Cell Count (U2OS [2]; [9]): 205 | Population Apoptotic (%) (U2OS [2]; [10]): 100% | Population Fragmented Nuclei (%) (U2OS [2]; [10]): 11% | Population Healthy Nuclei (%) (U2OS [2]; [10]): 87% | Population Hoechst High Intensity Objects (%) (U2OS [2]; [10]): 2% | Population Membrane Permeable-Phenotype (%) (U2OS [2]; [10]): 1% | Population Mitochondria Different-Phenotype (%) (U2OS [2]; [10]): 16% | Population Mitotic Cells (%) (U2OS [2]; [10]): 0% | Population Normal (%) (U2OS [2]; [10]): 97% | Population Pyknosed Nuclei (%) (U2OS [2]; [10]): 1% | Population Tubulin-Different-Phenotype (%) (U2OS [2]; [10]): 25% | Total Cell Count (U2OS [2]; [10]): 83 | Population Apoptotic (%) (U2OS [2]; [11]): 30% | Population Fragmented Nuclei (%) (U2OS [2]; [11]): 15% | Population Healthy Nuclei (%) (U2OS [2]; [11]): 73% | Population Hoechst High Intensity Objects (%) (U2OS [2]; [11]): 11% | Population Membrane Permeable-Phenotype (%) (U2OS [2]; [11]): 10% | Population Mitochondria Different-Phenotype (%) (U2OS [2]; [11]): 13% | Population Mitotic Cells (%) (U2OS [2]; [11]): 70% | Population Normal (%) (U2OS [2]; [11]): 89% | Population Pyknosed Nuclei (%) (U2OS [2]; [11]): 11% | Population Tubulin-Different-Phenotype (%) (U2OS [2]; [11]): 10% | Total Cell Count (U2OS [2]; [11]): 100 | Population Apoptotic (%) (U2OS [2]; [12]): 100% | Population Fragmented Nuclei (%) (U2OS [2]; [12]): 7% | Population Healthy Nuclei (%) (U2OS [2]; [12]): 89% | Population Hoechst High Intensity Objects (%) (U2OS [2]; [12]): 6% | Population Membrane Permeable-Phenotype (%) (U2OS [2]; [12]): 6%
